Measured values: ChEMBL document CHEMBL1806442, “Synthesis of novel alkyltriazole tagged pyrido[2,3-d]pyrimidine derivatives and their anticancer activity” (Eur J Med Chem, 2011)
In brackets after ≈: the same amount, converted by molar mass.

Legend:
Type in all cases: functional, cell-based
[1] = test system: U-937; test: Cytotoxicity against human U937 cells after 24 hrs by MTT assay; settings: U-937, 24 h
Method in brief: (§1)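 Cells kept in RPMI-1640 with 10% heat-inactivated FBS, 1 mM NaHCO3, 2 mM L-glutamine and 100 units/ml antibiotic. Seeded at 2 × 10^4 per well in 0.1 ml, left overnight, then given graded compound from DMSO stocks for 24 h. MTT added for a further 3 h at 37 °C, formazan dissolved in DMSO and read at 570 nm. Percent viability inhibition taken against untreated control; IC50 from linear regression.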

[2] = test system: THP-1; test: Cytotoxicity against human THP1 cells after 24 hrs by MTT assay; settings: THP-1, 24 h; method in brief: as §1
[3] = test system: COLO 205; test: Cytotoxicity against human COLO205 cells after 24 hrs by MTT assay; settings: COLO 205, 24 h; method in brief: as §1

Structure (SMILES) | IC50 [1] | IC50 [2] | IC50 [3]
Cc1nc2nc(-c3ccccc3)cc(C(F)(F)F)c2c(=O)n1Cc1cn(-c2ccccc2)nn1 | > 200 µg/mL | > 200 µg/mL | > 200 µg/mL
CCc1nc2nc(-c3ccccc3)cc(C(F)(F)F)c2c(=O)n1Cc1cn(CCC(F)(F)C(F)(F)C(F)(F)C(F)(F)C(F)(F)C(F)(F)C(F)(F)C(F)(F)F)nn1 | > 200 µg/mL | > 200 µg/mL | > 200 µg/mL
Cc1nc(OCc2cn(CCC(F)(F)C(F)(F)C(F)(F)C(F)(F)C(F)(F)C(F)(F)C(F)(F)C(F)(F)F)nn2)c2c(C(F)(F)F)cc(-c3ccccc3)nc2n1 | 22.4 µg/mL (≈ 26.9 µM) | 107 µg/mL (≈ 129 µM) | > 200 µg/mL
CCc1nc2nc(-c3ccccc3)cc(C(F)(F)F)c2c(=O)n1Cc1cn(CCC(F)(F)C(F)(F)C(F)(F)C(F)(F)C(F)(F)C(F)(F)F)nn1 | > 200 µg/mL | > 200 µg/mL | > 200 µg/mL
COc1cc([C@@H]2c3cc4c(cc3[C@@H](O[C@@H]3O[C@@H]5CO[C@@H](C)O[C@H]5[C@H](O)[C@H]3O)[C@H]3COC(=O)[C@H]23)OCO4)cc(OC)c1O [ETOPOSIDE] | 17.9 µg/mL (≈ 30.5 µM) | 2.16 µg/mL (≈ 3.67 µM) | 7.24 µg/mL (≈ 12.3 µM)
Cc1nc2nc(-c3ccccc3)cc(C(F)(F)F)c2c(=O)n1Cc1cn(CCC(F)(F)C(F)(F)C(F)(F)C(F)(F)C(F)(F)C(F)(F)C(F)(F)C(F)(F)F)nn1 | 124 µg/mL (≈ 149 µM) | > 200 µg/mL | > 200 µg/mL
CCCCCCCCCCn1cc(Cn2c(CC)nc3nc(-c4ccccc4)cc(C(F)(F)F)c3c2=O)nn1 | 17.8 µg/mL (≈ 33 µM) | 82.6 µg/mL (≈ 153 µM) | > 200 µg/mL
O=c1c2c(C(F)(F)F)cc(-c3ccccc3)nc2ncn1Cc1cn(CCC(F)(F)C(F)(F)C(F)(F)C(F)(F)C(F)(F)C(F)(F)C(F)(F)C(F)(F)F)nn1 | > 200 µg/mL | 79.1 µg/mL (≈ 96.7 µM) | 163 µg/mL (≈ 199 µM)
CCCCCCc1nc2nc(-c3ccccc3)cc(C(F)(F)F)c2c(=O)n1Cc1cn(CCC(F)(F)C(F)(F)C(F)(F)C(F)(F)C(F)(F)C(F)(F)F)nn1 | 7.56 µg/mL (≈ 9.42 µM) | > 200 µg/mL | 132 µg/mL (≈ 165 µM)
Cc1nc2nc(-c3ccccc3)cc(C(F)(F)F)c2c(=O)n1Cc1cn(CCC(F)(F)C(F)(F)C(F)(F)C(F)(F)C(F)(F)C(F)(F)F)nn1 | > 200 µg/mL | > 200 µg/mL | > 200 µg/mL
CCc1nc(OCc2cn(CCC(F)(F)C(F)(F)C(F)(F)C(F)(F)C(F)(F)C(F)(F)F)nn2)c2c(C(F)(F)F)cc(-c3ccccc3)nc2n1 | 9.22 µg/mL (≈ 12.4 µM) | > 200 µg/mL | > 200 µg/mL
CCCCCCCCCCn1cc(Cn2c(C)nc3nc(-c4ccccc4)cc(C(F)(F)F)c3c2=O)nn1 | 6.2 µg/mL (≈ 11.8 µM) | 11.3 µg/mL (≈ 21.4 µM) | 15 µg/mL (≈ 28.5 µM)
CCCCCCCCCCn1cc(Cn2cnc3nc(-c4ccccc4)cc(C(F)(F)F)c3c2=O)nn1 | 8.16 µg/mL (≈ 15.9 µM) | 16.9 µg/mL (≈ 33 µM) | 19.2 µg/mL (≈ 37.6 µM)
CCCCCCc1nc2nc(-c3ccccc3)cc(C(F)(F)F)c2c(=O)n1Cc1cn(CCC(F)(F)C(F)(F)C(F)(F)C(F)(F)C(F)(F)C(F)(F)C(F)(F)C(F)(F)F)nn1 | > 200 µg/mL | > 200 µg/mL | > 200 µg/mL
FC(F)(F)c1cc(-c2ccccc2)nc2nc(-c3ccccc3)nc(OCc3cn(CCC(F)(F)C(F)(F)C(F)(F)C(F)(F)C(F)(F)C(F)(F)C(F)(F)C(F)(F)F)nn3)c12 | 44.4 µg/mL (≈ 49.6 µM) | > 200 µg/mL | > 200 µg/mL
CC(C)c1nc2nc(-c3ccccc3)cc(C(F)(F)F)c2c(=O)n1Cc1cn(CCC(F)(F)C(F)(F)C(F)(F)C(F)(F)C(F)(F)C(F)(F)C(F)(F)C(F)(F)F)nn1 | 8.35 µg/mL (≈ 9.7 µM) | 142 µg/mL (≈ 165 µM) | > 200 µg/mL
